{
  "source": "paper PMC12178318",
  "about": "(Cancer, 2025)",
  "key": {"[1]": {"system": "patients with advanced solid tumors", "experiment": "Phase 1 safety and tolerability", "type": "in vivo, human", "settings": "any cycle, N = 36", "method_in_brief": "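Adults (≥18 y) with locally advanced or metastatic solid tumours who had failed available therapy. They took oral test compound at 0.3–100 mg once daily alone for 28 days (cycle 0), then with IV anti-CCR4 antibody 1 mg/kg weekly (cycle 1) and every 2 weeks thereafter. AEs were coded by MedDRA 19.0 and graded by CTCAE 4.03, with relatedness judged by investigators. The DLT window was 56 days. Patients receiving any dose were counted as frequency and percentage.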"}, "[2]": {"system": "patients with mycosis fungoides or Sézary syndrome", "settings": "cited from earlier work"}, "[3]": {"settings": "184 mogamulizumab-treated patients, MAVORIC"}},
  "data": [
    {"substance": "mogamulizumab: recombinant, humanized monoclonal antibody of immunoglobulin G1-κ targeting CCR4", "values": [
      {"measurement": "IRRs related (TRAE) to the named drug, patients", "setting": "[1]", "value": 39, "unit": "%"},
      {"measurement": "drug eruption related (TRAE) to the named drug, patients", "setting": "[1]", "value": 50, "unit": "%"},
      {"measurement": "nausea related (TRAE) to the named drug, patients", "setting": "[1]", "value": 14, "unit": "%"},
      {"measurement": "IRRs, patients", "setting": "[2]; [3]", "value": 33, "unit": "%"},
      {"measurement": "drug eruptions, patients", "setting": "[2]; [3]", "value": 24, "unit": "%"},
      {"measurement": "long-term responders who experienced drug eruptions", "setting": "[2]; post hoc analysis of MAVORIC", "value": 60, "unit": "%"}
    ]}
  ]
}
